In ChEMBL document CHEMBL4513216, “Probing the Open Global Health Chemical Diversity Library for Multistage-Active Starting Points for Next-Generation Antimalarials” (ACS Infect Dis, 2020):

Assay: Toxicity liver stage against HepG2, at 10uM
Format: cell-based
Parameters: test concentration 10 uM, cell line HepG2-A16-CD81EGFP
Details: human, HepG2-A16-CD81EGFP cells; read-out: INHIBITION
Outline: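 Uninfected HepG2-A16-CD81EGFP cells, 3 × 10^3 per well, 1536-well, plated on prespotted compound at 10 μM final, parasite-free screening media added to match infected plates; puromycin 10 μM positive, DMSO 0.5% negative; run in parallel with 48 h PbLuc assay at 37 °C, 5% CO2; viability by CellTiter-Glo luminescence, normalized to controls.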

Molecule `CN1CCCN(CC(CC(=O)Nc2ccc(Cl)cc2)C(=O)O)CC1` (stereo not drawn) has a cytotoxicity at 10 µM of -5.4%.
Work on `COc1cccc(C2SCC(=O)Nc3ccsc32)c1OC` (stereo not drawn) yielded a cytotoxicity at 10 µM of 0.661%.
Work on `COc1ccccc1C1CC(=O)Nc2nc(N3CCCCC3)sc21` (stereo not drawn) yielded a cytotoxicity at 10 µM of 11.5%.
Molecule `O=C1CSC(c2ccc(O)c(Cl)c2)c2c(n(C3CCOCC3)[nH]c2=O)N1` (stereo not drawn) has a cytotoxicity at 10 µM of -3.08%.
Work on `CCS(=O)(=O)N1CC[C@]2(C[C@@H](OCC3CC3)CO2)C1` yielded a cytotoxicity at 10 µM of -15.6%.
For `CCC1=N[C@@]2(CC[C@@H]3CN(S(=O)(=O)CC(C)C)C[C@@H]32)C(=O)N1C`, the cytotoxicity at 10 µM was 5.24%.
With `Cn1nnc2c1C(COCC1CC1)CN(C(=O)Cc1ccsc1)C2` (stereo not drawn) the cytotoxicity at 10 µM was -0.11%.
`O=C(NC1=NCCCN1c1ccc(Cl)cc1)c1cccc(Cl)c1` gave a cytotoxicity at 10 µM of -17.5%.
With `CN(C)C(=O)c1cccc(C2CNCCN2C)c1` (stereo not drawn) the cytotoxicity at 10 µM was -3.15%.
`CCn1c(C)nc2cc(NC(=O)CC3CCN(S(C)(=O)=O)CC3)ccc21` gave a cytotoxicity at 10 µM of 4.39%.
`O=C(NCCNC(=O)C1CCN(c2ncccn2)CC1)c1ccoc1` gave a cytotoxicity at 10 µM of -9.99%.
Molecule `CC1CCN(S(=O)(=O)NC(C)Cc2ccco2)CC1` (stereo not drawn) has a cytotoxicity at 10 µM of 3.53%.
Work on `Cn1cc(C(NCc2ccc(F)cc2)c2cccc(F)c2)cn1` (stereo not drawn) yielded a cytotoxicity at 10 µM of 0.137%.
Molecule `CC(=O)N1CCCN(CCCc2ccccc2)CC1` has a cytotoxicity at 10 µM of -9.28%.
For `CCc1ncc2c(n1)CN(CC(=O)NC1CCCCNC1=O)CC2` (stereo not drawn), the cytotoxicity at 10 µM was 6.61%.
Molecule `O=S(=O)(NCc1ccnc(-n2ccnc2)c1)c1cncc(Cl)c1` has a cytotoxicity at 10 µM of 3.46%.
For `CCN(Cc1cnc(C)cn1)C1CCN(c2ccccc2)C1=O` (stereo not drawn), the cytotoxicity at 10 µM was 4.81%.
`Cc1noc(C)c1CN1CCC(NC(=O)OC(C)(C)C)CC1` showed a cytotoxicity at 10 µM of 6.27%.
Work on `COCCCNC(=O)c1c[nH]c2ccc(OC)cc12` yielded a cytotoxicity at 10 µM of -4.76%.
`CCn1nc(C)c(CNC(=O)NCC(C)(O)c2ccsc2)c1C` (stereo not drawn) showed a cytotoxicity at 10 µM of 7.59%.
With `O=C1OCCN1CCN1CCCN(Cc2ccccc2F)CC1` the cytotoxicity at 10 µM was -7.11%.
For `N#Cc1ccc(CN2C(=O)c3ccccc3CS2(=O)=O)c(F)c1`, the cytotoxicity at 10 µM was -0.639%.
In the case of `Cc1c(C(=O)NC(C)C)nnn1-c1cccc(C(F)(F)F)c1`, the cytotoxicity at 10 µM is reported as -1.54%.
Work on `Cc1cc(C)n(CC2CCCN2C(=O)c2ccc3c(c2)OCCO3)n1` (stereo not drawn) yielded a cytotoxicity at 10 µM of 5.43%.
`CCC(C)(C)C(=O)NCCCOC1CCOC1` (stereo not drawn) showed a cytotoxicity at 10 µM of -6.21%.
Molecule `COCCN(C)c1ccc(NCc2cccnc2)nc1` has a cytotoxicity at 10 µM of -9.9%.
`CCOc1ccc(C(F)(F)F)cc1NC(=O)N1CCNC(=O)C1` showed a cytotoxicity at 10 µM of -1.11%.
In the case of `COc1ccc(-c2ccc(C(=O)O)c(F)c2)c(F)c1`, the cytotoxicity at 10 µM is reported as -0.378%.
For `CCc1ccc(C(COC)NC(=O)c2ccc(O)nc2)o1` (stereo not drawn), the cytotoxicity at 10 µM was 3.06%.
In the case of `O=C(CC1=CCCCC1)Nc1ccc(CN2C(=O)CCC2=O)cc1`, the cytotoxicity at 10 µM is reported as 0.719%.
`COc1ccnc(N(C)Cc2ccccc2OC(F)(F)F)n1` showed a cytotoxicity at 10 µM of 6.15%.
For `CCCS(=O)(=O)NC(=O)c1ccc(CC)o1`, the cytotoxicity at 10 µM was -8.37%.
For `CC(Cc1ccco1)NC(=O)CSc1nnc[nH]1` (stereo not drawn), the cytotoxicity at 10 µM was 13%.
For `COCC1CN(C(=O)Nc2cc(-n3cccc3)ccc2F)CCO1` (stereo not drawn), the cytotoxicity at 10 µM was 3.61%.
`Cc1oc(C(=O)O)cc1S(=O)(=O)Nc1cccc(-n2nccc2C)c1` showed a cytotoxicity at 10 µM of 4.46%.
Work on `COC(=O)C1CCN(c2cncc(-n3nc(C)cc3C)n2)CC1` yielded a cytotoxicity at 10 µM of -9.44%.
In the case of `COc1cc(C)nc(N2CCN(C(=O)CCc3cscn3)CC2)n1`, the cytotoxicity at 10 µM is reported as -10.2%.
Molecule `CCOC(C)c1nc(CN2CCNCC2)cs1` (stereo not drawn) has a cytotoxicity at 10 µM of -13.3%.
Molecule `O=C(Nc1nncs1)NC1CCOc2ccccc21` (stereo not drawn) has a cytotoxicity at 10 µM of -10.4%.
For `CCN(Cc1nccs1)Cc1cc(Cl)ccc1OC`, the cytotoxicity at 10 µM was -1.06%.
In the case of `CCCn1nc(C)c2c1NC(=O)CC2c1ccc(CN2CCCC2)s1` (stereo not drawn), the cytotoxicity at 10 µM is reported as 0.355%.
In the case of `c1ccc(CCCN2CCN(CCn3cncn3)CC2)cc1`, the cytotoxicity at 10 µM is reported as -11.3%.
`COc1cccc(CNC(=O)N2CCN3CCNC(=O)C3C2)c1` (stereo not drawn) showed a cytotoxicity at 10 µM of 2.62%.
Molecule `CN(CCc1ccccn1)C(=O)CCC1CCCN(S(C)(=O)=O)C1` (stereo not drawn) has a cytotoxicity at 10 µM of 4.77%.
With `CS(=O)(=O)NCC1CCN(Cc2cc3ccccc3[nH]c2=O)C1` (stereo not drawn) the cytotoxicity at 10 µM was -6.92%.
`COc1ccc(C(CC(=O)NCc2n[nH]c(N)n2)c2ccccc2)cc1` (stereo not drawn) showed a cytotoxicity at 10 µM of 7.66%.
`CC(=O)N[C@@H]1C[C@H](Cc2ccccc2)O[C@H](c2ccc(C(=O)O)cc2)C1` gave a cytotoxicity at 10 µM of 2.76%.
`CC(=O)N1CCCC(C(=O)N2Cc3nc(C)n(C)c(=O)c3C2)C1` (stereo not drawn) showed a cytotoxicity at 10 µM of -3.65%.
Molecule `COc1cccc(O)c1CN1CCCC(Nc2cccc(F)c2)C1` (stereo not drawn) has a cytotoxicity at 10 µM of -4.47%.
For `O=C(CCN1CCOC(C(F)(F)F)C1)NCc1cccc(Cl)c1` (stereo not drawn), the cytotoxicity at 10 µM was 2.04%.
Molecule `Cn1ncc2c(NCC3CCS(=O)(=O)C3)nc(-c3ccncc3)nc21` (stereo not drawn) has a cytotoxicity at 10 µM of -3.91%.
For `COCCN(Cc1ccccn1)Cc1sccc1C`, the cytotoxicity at 10 µM was -3.6%.
For `Cc1cccc(C(C(=O)NCc2nc(-c3cccnc3)no2)N(C)C)c1` (stereo not drawn), the cytotoxicity at 10 µM was 6.45%.
Work on `CCn1cc(CN2CCC(c3nnc(CN(C)C)n3CC)CC2)cn1` yielded a cytotoxicity at 10 µM of -22.3%.
`CN1CCCN(C(=O)c2ccc3c(c2)nc(N2CCOCC2)n3C)CC1` showed a cytotoxicity at 10 µM of -11.9%.
In the case of `CCNC(=O)[C@@H]1C[C@H](NC(=O)c2cncnc2C)CN1CCCSC`, the cytotoxicity at 10 µM is reported as -11.7%.
`COc1cccc(OCC2CCCN(C3CCN(C(C)=O)CC3)C2)c1` (stereo not drawn) gave a cytotoxicity at 10 µM of -18.3%.
Molecule `CS(=O)(=O)CCC(=O)N1CCC2(CCCN(C3CCOCC3)C2=O)C1` (stereo not drawn) has a cytotoxicity at 10 µM of -7.64%.
Molecule `O=C(c1ccc(C2CCCO2)s1)N1CCS(=O)(=O)CC1` (stereo not drawn) has a cytotoxicity at 10 µM of -14.8%.
In the case of `Cn1ccnc1CN1CCN(Cc2ccc(C#N)cc2F)CC1`, the cytotoxicity at 10 µM is reported as -13.2%.
Work on `COc1c(CNC2CCCOc3ccccc32)c(C(C)C)nn1C` (stereo not drawn) yielded a cytotoxicity at 10 µM of -3.48%.
In the case of `O=C(c1nn(-c2ccccc2F)cc1O)N1CCCCC1`, the cytotoxicity at 10 µM is reported as 3.36%.
Work on `NC(=O)NCCC(=O)NCc1nn(-c2ccccc2)c2c1CCC2` yielded a cytotoxicity at 10 µM of -9.83%.
In the case of `Cc1cnn(CCNCc2csc(-c3ccc(C)o3)n2)c1`, the cytotoxicity at 10 µM is reported as -1.64%.
`COC(=O)CN1CCC(C(=O)c2cc(F)ccc2F)CC1` showed a cytotoxicity at 10 µM of -6.52%.
For `CCc1nc(C2CCCN2CC(=O)N2CCCc3ccccc32)no1` (stereo not drawn), the cytotoxicity at 10 µM was -25.2%.
Molecule `CCOc1ccccc1OC1CCN(C(=O)c2csnn2)CC1` has a cytotoxicity at 10 µM of -5.5%.
In the case of `O=C(Cc1ccc2c(c1)CCO2)N1CCN(c2ccncc2)CC1`, the cytotoxicity at 10 µM is reported as -4.8%.
Work on `CN(Cc1ccsc1)C(=O)Nc1ccc(N2CCCC2)nc1` yielded a cytotoxicity at 10 µM of -10.5%.
With `COc1ccc(CC(=O)N2CCCC(n3nc(C)cc3C)C2)cc1` (stereo not drawn) the cytotoxicity at 10 µM was 0.471%.
In the case of `Cc1cc(C(=O)NCc2ccc(N3CCCC(C(N)=O)C3)cc2)on1` (stereo not drawn), the cytotoxicity at 10 µM is reported as -9.56%.
`Cc1nn(C)c(N(C)C)c1CNCc1ccccc1CO` showed a cytotoxicity at 10 µM of -8.84%.
Work on `Cc1nc(C2CCCN(C(=O)c3cccc4c3OCCO4)C2)no1` (stereo not drawn) yielded a cytotoxicity at 10 µM of -8.93%.
Molecule `O=C(CCN1CCCN(c2nccs2)CC1)Nc1ccccc1` has a cytotoxicity at 10 µM of 10.5%.
`Cc1cc(NC(=O)N(CC2CCOC2)C2CC2)no1` (stereo not drawn) gave a cytotoxicity at 10 µM of -0.457%.
`NS(=O)(=O)Cc1ccc(CNC(=O)NCC2CCOC2)cc1` (stereo not drawn) showed a cytotoxicity at 10 µM of 1.18%.
`Cc1ccccc1OC1CCN(CC(=O)Nc2ccn(C)n2)CC1` showed a cytotoxicity at 10 µM of -3.34%.
`Fc1ccc(CN2CCO[C@H]3[C@H](OCCN4CCCC4)CC[C@@H]32)cc1` showed a cytotoxicity at 10 µM of 2.17%.
For `COc1c(CNCCNC(=O)c2ccccc2)c(C)nn1C`, the cytotoxicity at 10 µM was -4.74%.
In the case of `Cc1cccc(NC(=O)N2CCCn3cnc(CN4CCCC4)c3C2)c1`, the cytotoxicity at 10 µM is reported as -12.2%.
In the case of `Cn1cc(C(=O)N[C@@H]2CN(Cc3cccs3)[C@@H]3CCCO[C@@H]32)cn1`, the cytotoxicity at 10 µM is reported as -13.4%.
Work on `CSc1ncccc1C(=O)N1C[C@@H]2CC[C@H]1CN(c1ncccn1)C2` yielded a cytotoxicity at 10 µM of -4.03%.
For `CCN1CCc2c(sc3c2C(=O)NC(C=Cc2ccccc2)N3)C1` (stereo not drawn), the cytotoxicity at 10 µM was 4.73%.
